Test results published in PubChem BioAssay.
The source made the active and inactive calls.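 The calls were made as follows, unless noted: active = fluorescence slope after compound addition differing from the mean of all screened samples at 99.7% confidence, in either direction; inactive = the rest.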

How the values were obtained:
[1] = inhibitors of TNFa-induced NFkB p65 translocation, primary screen, imaging, HUVEC, MLSMR starter and 10KST1 sets (AID 438;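 active = inhibition above 20% together with a positive visual image hit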;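 also: compound added about 3h40 before a 20 min TNFalpha stimulation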;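 as to inhibition: signal is the nuclear over cytoplasmic p65 intensity ratio per well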); settings: HUVEC TNFa-induced p65 nuclear translocation; cell count: measured here: nuclei count (cytotoxicity indicator), at 2.08 µM; inhibition: at 2 µM, stronger effect = higher value, 0% TNFa-plus-vehicle, 100% no-TNFa wells
[2] = inhibitors of E-selectin induction by TNFa, primary screen, imaging, HUVEC, immunofluorescence, MLSMR starter and 10KST1 sets (AID 487;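 active = visually confirmed hit in the image check and inhibition above 20%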;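 as to inhibition: signal is fraction of cell area covered by stained E-selectin grains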;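 as to nuclei count: 100% = median nuclei count of all wells on the same plate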); settings: HUVEC TNFalpha-induced E-selectin immunofluorescence imaging, at 2 µM; inhibition: stronger effect = higher value; nuclei count: measured here: cell number, toxicity
[3] = DUSP6 inhibitors restoring Erk phosphorylation by chemical complementation, primary imaging in DUSP6-transfected HeLa (AID 609;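 active = compounds giving at least 50% inhibition in the cell-based MKP-3 phosphatase rescue imaging test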;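 as to inhibition: phospho-Erk level distribution per well compared with pooled transfected vehicle control wells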); settings: HeLa MKP-3 transfected, phospho-Erk imaging KS statistic, at 10 µM, cells stimulated with TPA for 15 min
[4] = molecular target: Dual specificity protein phosphatase 6 (Homo sapiens) (UniProt Q16828); test: as above; settings: HeLa MKP-3 transfected, phospho-Erk imaging KS statistic; at 10 µM; stronger effect = higher value; cells stimulated with TPA for 15 min
[5] = molecular target: Voltage-gated potassium channel subunit beta-2 (Rattus norvegicus) (UniProt P62483); test: KvBeta enzyme negative modulators, primary screen, biochemical, NADPH fluorescence (AID 622;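 active = fluorescence slope higher than the sample average by over 3 SD, cut at about -0.22 in these data, passing the limit was not always enough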;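 also: slope of raw intensity against log time taken from 70 to 1610 s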); settings: recombinant KvBeta, 4-cyanobenzaldehyde reduction, at 10 µM, stronger effect = higher value
[6] = molecular target: Voltage-gated potassium channel subunit beta-2 (Rattus norvegicus) (UniProt P62483); test: KvBeta positive modulators, primary screen, biochemical, NADPH fluorescence (AID 623;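 active = NADPH fluorescence slope more negative than the mean of all samples by about 3 SD, 99.7% confidence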;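 also: fluorescence intensity change per second fitted from 20 to 320 s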); settings: Recombinant KvBeta, NADPH fluorescence decrease slope, 10 min; at 10 µM; stronger effect = lower value
[7] = molecular target: Alpha-2C adrenergic receptor (Homo sapiens) (UniProt P18825); test: modulators of alpha2C/GIRK thallium flux, primary screen, cell-based, HEK293 alpha2C/GIRK1/2 (AID 624); settings: thallium flux BTC fluorescence, at 10 µM, actives lie on both sides;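 also: slope of fluorescence ratio to pre-addition baseline per second over 15 to 24 s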
[8] = inhibitors of larval lipid processing in zebrafish, primary screen, whole organism, PED6 fluorescence, gall bladder and intestine (AID 686;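 active = a full or partial loss of lipid-probe fluorescence in the fish gall bladder, intestine or both, judged by eye; inactive = no fluorescence loss, or compound toxic to the fish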;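 also: larvae 5 to 7 days old with five fish per well; signal comes from phospholipase A2 cleavage of quenched PED6 carried via bile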); settings: Zebrafish larvae PED6 lipid processing, fluorescence scoring; screened at 20 µM (by protocol)
How it was run: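 Incubation: overnight exposure of larvae to compound plus PED6 / Test system: live zebrafish larvae aged 5-7 days, whole organism / Amount: 5 larvae per well / Read-out basis: visual per-well fluorescence inhibition score / Signal: visual fluorescence microscopy scoring of gall bladder, gut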

[9] = inhibitors of Chlamydomonas gravitaxis, primary screen, whole organism, Chlamydomonas reinhardtii, WT vs cilia-less mutant, absorbance, 96-well (AID 463189;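 active = inhibition at or above 50% relative to wild type and mutant plate controls; inactive = inhibition below 50%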;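 also: 0% = wild type cc124 cells in DMSO and 100% = ciliumless bld1 mutant cells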); settings: OD600 absorbance, 2 days, at 10 µM, stronger effect = higher value
[10] = measured here: cell density z-score
[11] = measured here: nuclear c-Myc green intensity z-score
[12] = measured here: nuclear pErk red intensity z-score, stronger effect = higher value

Sequence of Dual specificity protein phosphatase 6 (Homo sapiens) (Q16828 whole entry, looked up): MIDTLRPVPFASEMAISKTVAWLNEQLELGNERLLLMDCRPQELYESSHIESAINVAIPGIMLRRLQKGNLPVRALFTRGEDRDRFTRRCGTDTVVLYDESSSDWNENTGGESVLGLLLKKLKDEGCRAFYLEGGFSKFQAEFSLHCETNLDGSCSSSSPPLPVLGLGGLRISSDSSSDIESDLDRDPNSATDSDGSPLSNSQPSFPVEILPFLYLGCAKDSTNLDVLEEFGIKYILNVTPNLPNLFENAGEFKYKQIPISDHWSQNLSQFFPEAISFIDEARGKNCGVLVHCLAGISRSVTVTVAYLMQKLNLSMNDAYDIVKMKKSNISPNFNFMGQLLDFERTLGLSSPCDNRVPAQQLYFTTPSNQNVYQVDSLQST
Sequence of Alpha-2C adrenergic receptor (Homo sapiens) (P18825 whole entry, looked up): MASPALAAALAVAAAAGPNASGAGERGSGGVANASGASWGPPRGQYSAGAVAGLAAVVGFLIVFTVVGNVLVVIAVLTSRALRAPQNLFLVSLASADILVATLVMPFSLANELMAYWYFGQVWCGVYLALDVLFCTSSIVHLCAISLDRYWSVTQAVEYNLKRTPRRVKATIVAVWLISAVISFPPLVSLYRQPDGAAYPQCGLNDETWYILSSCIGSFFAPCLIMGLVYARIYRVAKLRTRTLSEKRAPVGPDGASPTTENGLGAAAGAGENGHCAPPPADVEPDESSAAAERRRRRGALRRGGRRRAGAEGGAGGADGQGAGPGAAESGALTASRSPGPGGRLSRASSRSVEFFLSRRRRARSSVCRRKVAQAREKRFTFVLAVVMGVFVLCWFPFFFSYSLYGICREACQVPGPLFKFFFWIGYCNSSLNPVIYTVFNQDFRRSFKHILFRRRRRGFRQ
Sequence of Voltage-gated potassium channel subunit beta-2 (Rattus norvegicus) (P62483 whole entry, looked up): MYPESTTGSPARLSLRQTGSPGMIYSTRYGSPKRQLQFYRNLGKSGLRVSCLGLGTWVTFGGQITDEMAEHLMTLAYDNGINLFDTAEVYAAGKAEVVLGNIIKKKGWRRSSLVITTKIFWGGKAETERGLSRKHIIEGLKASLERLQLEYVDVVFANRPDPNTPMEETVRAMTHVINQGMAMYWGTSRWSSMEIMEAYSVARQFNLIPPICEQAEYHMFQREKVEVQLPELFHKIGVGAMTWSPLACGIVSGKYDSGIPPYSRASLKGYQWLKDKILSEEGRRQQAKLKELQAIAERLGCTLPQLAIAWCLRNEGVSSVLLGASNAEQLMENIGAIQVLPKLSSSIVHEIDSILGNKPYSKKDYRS

| SMILES | cell count [1] | inhibition [1] | inhibition [2] | nuclei count [2] | z-score [3, 10] | z-score [3, 11] | z-score [3, 12] | inhibition [4] | fluorescence slope [5] | NADPH fluorescence slope [6] | slope [7] | outcome [8] | inhibition [9] |
| --- | --- | --- | --- | --- | --- | --- | --- | --- | --- | --- | --- | --- | --- |
| CSC(=Nc1ccccc1)C1=C(O)COC1=O | 315 | -17.4% (inactive) | -75.7% (inactive) | 139% | 1.64 | -0.593 | -1.01 | 5.26% (inactive) | -0.419 (inactive) | -8.2e-05 (inactive) | 0.00729 (inactive) | inactive | -2.91% (inactive) |
| COc1cc(C2C3C(=O)N(c4ccc(F)cc4)C(=O)C3ON2c2ccccc2)ccc1O (centres undefined) | 470 | -13.5% (inactive) | -60% (inactive) | 137% | -1.73 | -0.628 | 0.0709 | -13.3% (inactive) | -0.498 (inactive) | -3.2e-05 (inactive) | 0.00461 (inactive) | inactive | 16.5% (inactive) |
| CCC12CN3CC(CC)(CN(C1)C3c1c(O)ccc3ccccc13)C2=O (centres undefined) | 585 | -1.9% (inactive) | -44.2% (inactive) | 185% | -0.501 | 0.162 | 0.594 | 9.82% (inactive) | -0.336 (inactive) | 5.6e-06 (inactive) | 0.00425 (inactive) | inactive | 6.95% (inactive) |
| Cc1cccc(C)c1NC(=O)CSCC(=O)c1ccc(O)c(O)c1 | 364 | -4.2% (inactive) | -100% (inactive) | 158% | 0.118 | 0.467 | 0.0935 | 24.7% (inactive) | -0.4 (inactive) | -6.4e-05 (inactive) | 0.00773 (inactive) | inactive | -8.43% (inactive) |
| COc1cccc(-c2nc(N3CCN(Cc4ccccc4)CC3)c3ccccc3n2)c1O | 578 | -4.5% (inactive) | 7% (inactive) | 126% | -0.018 | 0.0703 | 0.663 | 3.5% (inactive) | -0.272 (inactive) | 8.6e-06 (inactive) | 0.0051 (inactive) | inactive | 8.35% (inactive) |
| CC1CN(C2CCN(C(=O)COc3ccccc3)CC2)CC(C)O1 (centres undefined) | 357 | -12.6% (inactive) | -160% (inactive) | 111% | -0.694 | 1.72 | -2.62 | 1.75% (inactive) | -0.455 (inactive) | -1.3e-05 (inactive) | 0.00556 (inactive) | inactive | -3.28% (inactive) |
| CN=C1c2c(-c3ccccc3)c3cc(OC)ccc3n2CCN1C | 531 | -21.3% (inactive) | -137% (inactive) | 145% | 0.562 | 0.295 | -0.655 | -2.47% (inactive) | -0.118 (active) | -9.2e-06 (inactive) | 0.00488 (inactive) | inactive | 2.56% (inactive) |
| C=CCNc1nc(-c2ccc(O)c(C(N)=O)c2)cs1 | 651 | -7.7% (inactive) | -37.4% (inactive) | 154% | 1.4 | -1.92 | 0.332 | 7.48% (inactive) | -0.465 (inactive) | -0.000295 (inactive) | 0.00459 (inactive) | inactive | 22.9% (inactive) |
| COC(=O)c1ccc(Nc2cc(C)nc(-c3ccccc3O)n2)cc1 | 598 | -2.7% (inactive) | -66.3% (inactive) | 140% | 0.899 | 0.0889 | -0.242 | 1.9e-07% (inactive) | -0.106 (inactive) | 2.6e-07 (inactive) | 0.00449 (inactive) | inactive | 17.7% (inactive) |
| O=C1CCC(=O)N1CN(C(=O)c1ccco1)c1ccc(Cl)c(Cl)c1 | 481 | 1.1% (inactive) | -72.5% (inactive) | 125% | -1.21 | 0.938 | 0.134 | -3.5% (inactive) | -0.562 (inactive) | -2.3e-05 (inactive) | 0.00659 (inactive) | inactive | -12.3% (inactive) |
| CCOC(=O)c1[nH]c2ccc(OC)cc2c1C | 547 | -3.8% (inactive) | -0.1% (inactive) | 171% | -0.421 | -0.589 | 0.677 | -12.3% (inactive) | -0.361 (inactive) | -2.9e-05 (inactive) | 0.0043 (inactive) | inactive | 1.77% (inactive) |
| Cc1occc1C(=O)OCC(=O)Nc1ccc(F)cc1 | 527 | -1.1% (inactive) | -31.2% (inactive) | 113% | -1.12 | -1.15 | 1.8 | 29.3% (inactive) | -0.56 (inactive) | -4.4e-05 (inactive) | 0.00567 (inactive) | inactive | 1.09% (inactive) |
| CCc1nnc(NC(=O)CSc2nc(C)c3c(c2C#N)CCCC3)s1 | 613 | -13.4% (inactive) | -129% (inactive) | 189% | -0.0126 | 0.0813 | -0.0712 | -0.674% (inactive) | -0.446 (inactive) | 4.7e-06 (inactive) | 0.00625 (inactive) | inactive | 9.29% (inactive) |
